The nature of data set [1]: Partition coefficient (logP). The data set is classed as physicochemical. As to conditions: octanol/water.
For data set [2], the target named is T1, Polyunsaturated fatty acid 5-lipoxygenase (Rattus norvegicus, UniProt P12527).
T1 sequence (P12527 whole entry): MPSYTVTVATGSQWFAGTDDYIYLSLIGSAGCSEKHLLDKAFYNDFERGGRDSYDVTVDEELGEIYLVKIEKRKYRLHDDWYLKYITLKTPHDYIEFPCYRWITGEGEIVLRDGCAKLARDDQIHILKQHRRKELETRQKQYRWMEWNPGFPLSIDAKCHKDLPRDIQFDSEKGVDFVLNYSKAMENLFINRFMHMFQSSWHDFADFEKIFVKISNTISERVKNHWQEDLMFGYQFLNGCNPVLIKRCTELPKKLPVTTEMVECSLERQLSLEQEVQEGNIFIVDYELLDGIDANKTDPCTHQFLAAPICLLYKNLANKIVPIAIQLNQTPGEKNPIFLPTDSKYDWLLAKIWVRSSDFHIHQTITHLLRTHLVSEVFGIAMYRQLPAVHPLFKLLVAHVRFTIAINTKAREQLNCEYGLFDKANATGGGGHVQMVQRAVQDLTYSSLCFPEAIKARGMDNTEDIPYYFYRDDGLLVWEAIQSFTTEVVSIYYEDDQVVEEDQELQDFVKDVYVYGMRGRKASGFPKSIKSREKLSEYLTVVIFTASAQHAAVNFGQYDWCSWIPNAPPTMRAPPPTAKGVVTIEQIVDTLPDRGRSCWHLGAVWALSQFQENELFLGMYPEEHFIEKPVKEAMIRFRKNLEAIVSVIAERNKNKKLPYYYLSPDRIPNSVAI
As to the kind of experiment: In vitro inhibition of rat 5-Lipoxygenase. Summed up: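 Broken-cell assay: homogenized rat basophilic RBL-1 cells preincubated 5 min at 37 °C with compound or vehicle, then given [14C]arachidonic acid. A chloroform extract was run on TLC, and LTB4 and 5-HETE were quantified by radiochromatographic scanning.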

Data set [3] has as its system Cavia porcellus. As to the kind of experiment: Compound was evaluated for the inhibition of leukotriene-mediated bronchoconstriction in guinea pig (in vivo). As to conditions: Lung. Type of data set: functional. A digest of the protocol:
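Guinea pigs were immunized with ovalbumin 1 mg plus alum 3 mg and used two weeks later, anesthetized and mechanically ventilated with tracheal pressure monitored. Pretreatment iv: naproxen 10 mg/kg, pyrilamine 3 mg/kg, propranolol 0.1 mg/kg. Compound or vehicle was given orally 1 h before iv ovalbumin challenge (0.3 mg/kg). Percent inhibition was taken from the maximum tracheal pressure rise within 20 min. ED50 with 95% confidence limits came from linear dose-response portions, n≥8 per dose.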

Data set [4] deals with T2, Polyunsaturated fatty acid 5-lipoxygenase (Rattus norvegicus) (UniProt P12527).
T2 sequence (whole entry): T1 sequence (P12527 whole entry)
The data set is described as follows: Compound was evaluated for the inhibition of 5-Lipoxygenase (5-LO) ex vivo. The data set is classed as functional. A digest of the protocol: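 Rats received 0.25% (w/v) carrageenan to induce pleural inflammation. After 3 h, compound or vehicle was given orally, and rats were killed 1 h later. Pleural exudate cells (>95% neutrophils) were stimulated with A23187 for 15 min and stopped with acetonitrile/methanol. After 30 min extraction at room temperature, samples were centrifuged and LTB₄ measured by reverse-phase HPLC. ED₅₀ with 95% confidence limits came from linear dose-response portions, ≥5 animals per dose.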

Data set [5] has as its target T2, Polyunsaturated fatty acid 5-lipoxygenase (Rattus norvegicus). Particulars: at 1 µM.
The target is the same in data set [6]. As to the kind of experiment: Compound was evaluated for the inhibition of 5-Lipoxygenase (5-LO) in vitro at 1 uM.

The source of these data is ChEMBL document CHEMBL1125687, “5-Lipoxygenase inhibitors: the synthesis and structure-activity relationships of a series of 1-phenyl-3-pyrazolidinones” (J Med Chem, 1991).

A word on the logP: it is the decadic logarithm of the partition coefficient of the neutral form, usually between octanol and water. Usually IC50 stands for the midpoint of a concentration-inhibition curve. One may read the ED50 as the dose at which the effect has come halfway, by size or by number of responders. Higher therefore signals weaker potency. As usually defined, the inhibition is the percentage by which the read-out fell short of the control.

SMILES strings stand for the structures. Some results are limits rather than exact numbers.

For the molecule `COCCC1CN(c2ccc(O)cc2)NC1=O` (stereo unspecified), the logP in data set [1] was -0.14. For the same molecule, the IC50 in data set [2] turned out to be 5130 nM.

As to `COCC1CN(c2ccccc2)NC1=O` (stereo unspecified), the logP in data set [1] is 0.891. In addition, the figures for the ED50 in data set [3] and in data set [4] were 25 mg/kg and 29 mg/kg, respectively. Besides, the IC50 in data set [2] came to 590 nM.

`COCCC1CN(c2ccccc2)NC1=O` (stereo in doubt; 1f (-)) displayed an IC50 in data set [2] of 10300 nM.

In data set [1], `COCCC1CN(c2ccc(C)cc2)NC1=O` (stereo unspecified) came in with a logP of 1.03.

Turning to `COCCC1CN(c2cccc(C(F)(F)F)c2)NC1=O` (stereo unspecified), the log partition coefficient (logP) in data set [1] worked out at 1.41. For the same molecule, the IC50 in data set [2] worked out at 220 nM.

Molecule `COCCC1CN(c2ccc(OC)cc2)NC1=O` (stereo unspecified) yielded a logP in data set [1] of 0.45. This molecule returned an IC50 in data set [2] of 1460 nM.

In the case of `O=C1NN(c2ccccc2)CC1SCc1ccccc1` (stereo unspecified), in data set [1], the lipophilicity (logP) came to 3.63. In data set [2], the IC50 was 180 nM.

The molecule `COCc1cn(-c2ccccc2)[nH]c1=O` had an IC50 in data set [2] above 1000 nM.

On to `O=C1NN(c2ccccc2)CC1C(O)(c1ccccc1)c1ccccc1` (stereo unspecified), for which, in data set [2], the half-inhibitory concentration (IC50) was below 1000 nM.

Take `CSC1CN(c2ccccc2)NC1=O` (stereo unspecified): the lipophilicity (logP) in data set [1] was found to be 1.97. Moreover, in data set [2], half-maximal inhibition (IC50) required 320 nM.

In turn, `O=C1NN(c2ccccc2)CC1CCO` (stereo unspecified) displayed an IC50 in data set [2] above 1000 nM. Also, the inhibition in data set [5] came to 35%.

With `COCC1CN(c2ccccc2)N(C)C1=O` (stereo unspecified), the IC50 in data set [2] was above 1000 nM. Moreover, the inhibition in data set [5] is below 20%.

Consider `CCCOCC1CN(c2ccccc2)NC1=O` (stereo unspecified), for which, in data set [1], the logP amounted to 1.95. Further, inhibition in data set [2] was half-maximal at 260 nM (IC50).

On to `COCCC1C(=O)NN(c2ccccc2)C1(C)C` (stereo unspecified), for which, in data set [2], the concentration for half-maximal inhibition (IC50) is above 1000 nM. In addition, the inhibition in data set [5] is below 20%.

In turn, `COCCC1CN(c2ccccc2)NC1=O` (stereo in doubt; 1f) [listing 1 of 2 here] gave a 50% effective dose (ED50) in data set [4] of 43 mg/kg.

Take `CCOCC1CN(c2ccccc2)NC1=O` (stereo unspecified): the lipophilicity (logP) in data set [1] turned out to be 1.42. Also, the IC50 in data set [2] was 280 nM.

Molecule `COCCC1CN(c2ccc(Cl)c(Cl)c2)NC1=O` (stereo unspecified) came in with a logP in data set [1] of 1.96. For the same molecule, the IC50 in data set [2] was found to be 190 nM.

In data set [1], `CCSC1CN(c2ccccc2)NC1=O` (stereo unspecified) gave a logP of 2.5. Moreover, the ED50 in data set [3] amounted to 92 mg/kg; in data set [4], 95 mg/kg. Further, in data set [2], the IC50 came to 60 nM.

In turn, `COCCC1CN(c2ccc(Cl)cc2)NC1=O` (stereo unspecified) displayed a logP in data set [1] of 1.24. Besides, the IC50 in data set [2] was found to be 250 nM.

Turning to `COCC1(C)CN(c2ccccc2)NC1=O` (stereo unspecified), the logP in data set [1] was found to be 1.41. In data set [2], the IC50 came to 670 nM.

In data set [2], `CN(C)CCC1CN(c2ccccc2)NC1=O` (stereo unspecified) returned an IC50 above 1000 nM. Besides, the inhibition in data set [6] was below 20%.

In data set [6], `CC(=O)NN(C)c1ccccc1` had an inhibition below 20%.

With `COCCC1CN(c2ccc(OCc3ccccc3)cc2)NC1=O` (stereo unspecified), the logP in data set [1] came to 2.22. For the same molecule, the IC50 in data set [2] was determined as 500 nM.

In data set [1], `O=C1NN(c2ccccc2)CC1Cc1cccs1` (stereo unspecified) had a logP of 2.48. The molecule further came in with an IC50 in data set [2] of 140 nM.

As to `O=C1CCN(c2ccccc2)N1` [PHENIDONE], the logP in data set [1] was determined as 0.893. For the same molecule, the ED50 is 69 mg/kg in data set [3] and 16 mg/kg in data set [4].

In data set [1], `COCCC1CN(c2ccccc2)NC1=O` (stereo in doubt; 1f) [listing 2 of 2 here] yielded a logP of 0.53. The same molecule registered an ED50 in data set [3] of 62 mg/kg. Further, the IC50 in data set [2] stood at 480 nM.

On to `COCCOCC1CN(c2ccccc2)NC1=O` (stereo unspecified), for which, in data set [1], the logP was found to be 0.955. For the same molecule, in data set [2], it took 520 nM to reach half-maximal inhibition (IC50).

Regarding `NC1=NN(c2cccc(C(F)(F)F)c2)CC1` [BW-755C], the ED50 in data set [3] was 300 mg/kg; in data set [4], above 300 mg/kg.

In the case of `COCCc1cn(-c2ccccc2)[nH]c1=O`, the IC50 in data set [2] was above 1000 nM. Moreover, the inhibition in data set [5] worked out at 35%.

With `O=C1CCCN(c2ccccc2)N1`, in data set [1], the logP was 1.45. Further, the IC50 in data set [2] came out at 530 nM.

With `CCOCCC1CN(c2ccccc2)NC1=O` (stereo unspecified), the logP in data set [1] was found to be 1.06. Also, the IC50 in data set [2] was 150 nM.

`COCCC1CN(c2ccccc2)NC1=O` (single isomer, unassigned; (+)) displayed an IC50 in data set [2] of 350 nM.

The molecule `COCCC1CCN(c2ccccc2)NC1=O` (stereo unspecified) displayed a logP in data set [1] of 1.09. The IC50 in data set [2] was found to be 440 nM.

For the molecule `COCCC1C(=O)NN(c2ccccc2)C1C` (stereo unspecified), the logP in data set [1] amounted to 1.05. This molecule had an IC50 in data set [2] of 500 nM.

The molecule `O=C1NN(c2ccccc2)CC1Sc1ccccn1` (stereo unspecified) returned a lipophilicity (logP) in data set [1] of 2.16. Also, the IC50 in data set [2] amounted to 120 nM.

The molecule `CC(C)(O)C1CN(c2ccccc2)NC1=O` (stereo unspecified) showed an IC50 in data set [2] above 1000 nM. Moreover, the inhibition in data set [5] turned out to be 35%.
